Test results: article PMC12246158 (Scientific Reports, 2025)

How the values were obtained:
L. major promastigotes = experiment: Parasite counting method; assay type: cell-based; details: microscopic counting, 24, 48 and 72 h at 24 °C
How it was run: (§1)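 Promastigotes (L. major MRHO/IR/75/ER; L. tropica MRHO/IR/02/Mash10), grown in RPMI 1640 with 20% heat-inactivated FBS and pen-strep, were seeded at 1 × 10^6/mL in log phase. They were exposed to 3.12–1000 µM test compound (DMSO stock diluted in PBS) for 24, 48 and 72 h at 24 °C. Fixed parasites were counted daily in a Neubauer chamber at 400x. Triplicate; AmB 0.93 µM reference; repeated-measures ANOVA.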

L. tropica promastigotes = experiment: Parasite counting method; assay type: cell-based; details: microscopic counting, 24, 48 and 72 h at 24 °C
How it was run: as §1

[1] = system: L. major intracellular amastigotes; experiment: Anti-intracellular amastigote activity in J774A.1 macrophages; assay type: cell-based, L. major (MRHO/IR/75/ER); details: Leishmania species not given
How it was run: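 SI = CC50/IC50. For amastigotes, J774A.1 cells (10^5/well) were seeded on coverslips for 24 h at 37 °C, 5% CO2, then infected with stationary-phase metacyclic promastigotes (10:1) for 24 h. Test compound 1.32–1000 µM was added for 72 h, then cells were methanol-fixed and Giemsa-stained; amastigotes per 100 macrophages were counted. […] Triplicates.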

| SMILES | effect on promastigote count (in words) (L. major promastigotes) | effect on promastigote count (in words) (L. tropica promastigotes) | reduction of the number of amastigotes toward the untreated negative control [1] |
| --- | --- | --- | --- |
| CNC(=S)NN=Cc1ccc(OC)c(OC)c1 [Compound 5a, 2-(3,4-Dimethoxybenzylidene)-N-methylhydrazine-1-carbothioamide] | significant reduction in promastigote count | significant reduction in promastigote count | – |
| CNC(=S)NN=Cc1ccc(O)c(OC)c1 [Compound 5b, 2-(4-Hydroxy-3-methoxybenzylidene)-N-methylhydrazine-1-carbothioamide] | significant reduction in promastigote count | significant reduction in promastigote count | – |
| CNC(=S)NN=Cc1ccc(C)cc1 [Compound 5c, N-Methyl-2-(4-methylbenzylidene)hydrazine-1-carbothioamide] | mild | mild | – |
| CNC(=S)NN=Cc1ccc(Br)cc1 [Compound 5e, 2-(4-Bromobenzylidene)-N-methylhydrazine-1-carbothioamide] | significant reduction in promastigote count | significant reduction in promastigote count | – |
| CNC(=S)NN=Cc1ccc([N+](=O)[O-])cc1 [Compound 5f, 2-(4-Nitrobenzylidene)-N-methylhydrazine-1-carbothioamide] | significant reduction in promastigote count | significant reduction in promastigote count | – |
| CNC(=S)NN=Cc1ccc(OC)cc1 [Compound 5g, N-Methyl-2-(4-methoxybenzylidene)hydrazine-1-carbothioamide] | significant reduction in promastigote count | significant reduction in promastigote count | – |
| O=[N+]([O-])NC(=S)NN=Cc1ccc(Br)cc1 [Compound 5j, 2-(4-Bromobenzylidene)-N-nitrohydrazine-1-carbothioamide] | mild effect | mild effect | – |
| S=C(NN=Cc1ccc(Br)cc1)Nc1cccnc1 [Compound 5n, 2-(4-Bromobenzylidene)-N-(pyridin-3-yl)hydrazine-1-carbothioamide] | limited activity | limited activity | 20–25% |
| COc1ccc(C=NNC(=S)Nc2cccnc2)cc1OC [Compound 5o, 2-(3,4-Dimethoxybenzylidene)-N-(pyridin-3-yl)hydrazine-1-carbothioamide] | limited activity | limited activity | 20–25% |
